ChEMBL document CHEMBL1123507, “Antipicornavirus activity of substituted phenoxybenzenes and phenoxypyridines” (J Med Chem, 1986)
Converted amounts (≈) assume the structure as drawn.

Assays:
Enterovirus [1] = experiment: Antiviral activity against rhinovirus RV-9; assay type: functional
Outline: (§1)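 HeLa monolayers were seeded at (1.0-1.3) × 10^5 cells/well, grown 24 h at 36 °C in 5% CO2 to 60–75% cover, then refed with maintenance medium (1-2% heat-inactivated FCS) containing two-fold serial compound dilutions made from a 200 μg/mL stock in Me2SO/medium, with final Me2SO ≤0.1%. Cells were challenged with 10-100 TCID50 virus, and CPE was read microscopically at 48 and 72 h. MIC50 was the lowest concentration giving ≥50% CPE reduction versus virus control. Cytotoxicity was the lowest concentration causing cell death, a growth change or a morphology change in uninfected cultures.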

Enterovirus [2] = experiment: Antiviral activity against rhinovirus RV-33; assay type: functional; outline: as §1
Enterovirus [3] = experiment: Antiviral activity against rhinovirus RV-13; assay type: functional; outline: as §1
Enterovirus [4] = experiment: Ratio of the MIC50 of 6-(4-Nitro-phenoxy)-nicotinonitrile compared to compound obtained in the same test for Rhinovirus (RV)-2; assay type: functional
Outline: (§2)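 Relative activity was calculated as the MIC50 of the positive control 5-cyano-2-(4-nitrophenoxy)pyridine divided by the MIC50 of the test compound. Both were measured in parallel in the same HeLa CPE test (48/72 h microscopic reading) against RV-1A, RV-2 or coxsackievirus A21.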

Enterovirus [5] = experiment: Antiviral activity against rhinovirus RV-8; assay type: functional; outline: as §1
Enterovirus [6] = experiment: Antiviral activity against rhinovirus RV-39; assay type: functional; outline: as §1
HeLa = experiment: Cytotoxicity concentration in HeLa cells; assay type: cell-based; conditions: human; outline: as §1
Enterovirus [7] = experiment: Antiviral activity against rhinovirus RV-32; assay type: functional; outline: as §1
Enterovirus [8] = experiment: Antiviral activity against rhinovirus RV-55; assay type: functional; outline: as §1
Enterovirus [9] = experiment: Antiviral activity against rhinovirus RV-64; assay type: functional; outline: as §1
Enterovirus C = experiment: Antiviral activity against Poliovirus type 2; assay type: functional
Outline: (§3)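 HeLa monolayers (1.0-1.3×10^5 cells/well, grown 24 h at 36 °C to 60-75% cover) refed with maintenance E-MEM (1-2% heat-inactivated FCS) holding two-fold serial dilutions from a 200 μg/mL DMSO stock (final DMSO ≤0.1%). Challenged with 10-100 TCID50 virus, 36 °C, 5% CO2. CPE read microscopically at 48 and 72 h. MIC50 is the lowest concentration cutting CPE ≥50% vs virus control.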

Coxsackievirus [10] = experiment: Ratio of the MIC50 of 6-(4-Nitro-phenoxy)-nicotinonitrile compared to compound obtained in the same test for coxsackie A21; assay type: functional; outline: as §2
Enterovirus [11] = experiment: Antiviral activity against rhinovirus RV-49; assay type: functional; outline: as §1
Enterovirus [12] = experiment: Antiviral activity against rhinovirus RV-68; assay type: functional; outline: as §1
Enterovirus [13] = experiment: Compound was evaluated for inhibition of rhinovirus RV-Hanks at a dose of 50 ug/mL by < 50%; assay type: functional
Enterovirus [14] = experiment: Antiviral activity against rhinovirus RV-21; assay type: functional; outline: as §3
Enterovirus [15] = experiment: Antiviral activity against rhinovirus RV-14; assay type: functional; outline: as §1
Mengo virus = experiment: Antiviral activity against mengo; assay type: functional; conditions: Cardiovirus A; outline: as §1
Enterovirus [16] = experiment: Compound was evaluated for inhibition of rhinovirus RV-Hanks 75%; assay type: functional
Coxsackievirus [17] = experiment: Lowest concentration to reduce viral effect by 50% or more against coxsackie virus A21; assay type: functional; outline: as §1
Enterovirus [18] = experiment: Antiviral activity against rhinovirus RV-10; assay type: functional; outline: as §1
Enterovirus [19] = experiment: Ratio of the MIC50 of 6-(4-Nitro-phenoxy)-nicotinonitrile compared to compound obtained in the same test for Rhinovirus (RV)-1A; assay type: functional; outline: as §2
Enterovirus [20] = experiment: Antiviral activity against rhinovirus RV-29; assay type: functional; outline: as §1
Enterovirus [21] = experiment: Antiviral activity against rhinovirus RV-1B; assay type: functional; outline: as §1
Enterovirus [22] = experiment: Lowest concentration to reduce viral effect by 50% or more against Rhinovirus (RV)-2; assay type: functional; outline: as §1
Enterovirus [23] = experiment: Lowest concentration to reduce viral effect by 50% or more against Rhinovirus (RV)-1A; assay type: functional; outline: as §1
Enterovirus [24] = experiment: Antiviral activity against rhinovirus RV-Hanks; assay type: functional; outline: as §1
Enterovirus [25] = experiment: Antiviral activity against rhinovirus RV-74; assay type: functional; outline: as §1
Enterovirus [26] = experiment: Antiviral activity against rhinovirus RV-5; assay type: functional; outline: as §1
Enterovirus [27] = experiment: Antiviral activity against rhinovirus RV-44; assay type: functional; outline: as §1
Coxsackievirus [28] = experiment: Antiviral activity against coxsackie B4; assay type: functional; outline: as §1
Enterovirus [29] = experiment: Antiviral activity against rhinovirus RV-4; assay type: functional; outline: as §1
Echovirus = experiment: Antiviral activity against Echo 12; assay type: functional; outline: as §1
Coxsackievirus [30] = experiment: Antiviral activity against rhinovirus Coxsackie B3; assay type: functional; outline: as §1
Enterovirus [31] = experiment: Compound was evaluated for inhibition of rhinovirus RV-Hanks at a dose of 50 ug/mL by <50%; assay type: functional
Enterovirus [32] = experiment: Antiviral activity against rhinovirus Polio 2; assay type: functional; outline: as §3

SMILES | MIC (Enterovirus [1]) [µM] | MIC (Enterovirus [2]) [µM] | MIC (Enterovirus [3]) [µM] | Relative activity (Enterovirus [4]) | MIC (Enterovirus [5]) [µM] | MIC (Enterovirus [6]) [µM] | Toxicity (HeLa) [µM] | MIC (Enterovirus [7]) [µM] | MIC (Enterovirus [8]) [µM] | MIC (Enterovirus [9]) [µM] | Relative activity (Coxsackievirus [10]) | MIC (Enterovirus [11]) [µM] | MIC (Enterovirus [12]) [µM] | inhibition at 50 µg/mL (Enterovirus [13]) [%] | MIC (Enterovirus [14]) [µM] | MIC (Enterovirus [15]) [µM] | MIC (Mengo virus) [µM] | Inhibition (Enterovirus [16]) [%] | MIC50 (Coxsackievirus [17]) [µM] | MIC (Enterovirus [18]) [µM] | further results
CS(=O)(=O)c1ccc(Oc2ccc(Cl)c(Cl)c2)nc1 | 31 (≈ 9.86 µg/mL) | 2 (≈ 0.636 µg/mL) | > 16 | 10.4 | > 39 | 20 (≈ 6.36 µg/mL) | 157 | 4.1 (≈ 1.3 µg/mL) | < 2 | 0.94 (≈ 0.299 µg/mL) | 0.65 | < 2 | > 31 | 25 | 31 (≈ 9.86 µg/mL) | > 31 | > 16 | 65 | 20 (≈ 6.36 µg/mL) | < 4.1 | MIC (Enterovirus C): > 39 µM; Relative activity (Enterovirus [19]): 10.4; MIC (Enterovirus [20]): 4.1 µM (≈ 1.3 µg/mL); MIC (Enterovirus [21]): < 0.94 µM; MIC50 (Enterovirus [22]): 2 µM (≈ 0.636 µg/mL); MIC50 (Enterovirus [23]): 1 µM (≈ 0.318 µg/mL); MIC (Enterovirus [24]): 31 µM (≈ 9.86 µg/mL); MIC (Enterovirus [25]): 7.9 µM (≈ 2.51 µg/mL); MIC (Enterovirus [26]): > 39 µM; MIC (Enterovirus [27]): 16 µM (≈ 5.09 µg/mL); MIC (Coxsackievirus [28]): 39 µM (≈ 12.4 µg/mL); MIC (Enterovirus [29]): 79 µM (≈ 25.1 µg/mL); MIC (Echovirus): < 4.1 µM; MIC (Coxsackievirus [30]): > 7.9 µM
N#Cc1ccc(Oc2ccc([N+](=O)[O-])cc2)nc1 | – | – | – | – | – | – | – | – | – | – | – | – | – | – | – | – | – | 85 | – | – | inhibition at 50 µg/mL (Enterovirus [31]): 8%
N#Cc1cc([N+](=O)[O-])ccc1Oc1ccc(Cl)c(Cl)c1 | 0.42 (≈ 0.13 µg/mL) | 0.81 (≈ 0.25 µg/mL) | 0.81 (≈ 0.25 µg/mL) | 99.6 | 0.52 (≈ 0.161 µg/mL) | 0.42 (≈ 0.13 µg/mL) | > 324 | 0.97 (≈ 0.3 µg/mL) | 0.81 (≈ 0.25 µg/mL) | 0.52 (≈ 0.161 µg/mL) | 99.6 | 0.81 (≈ 0.25 µg/mL) | < 1.9 | 0 | 1.9 (≈ 0.587 µg/mL) | 3.2 (≈ 0.989 µg/mL) | > 1.6 | 100 | 0.52 (≈ 0.161 µg/mL) | < 1 | Relative activity (Enterovirus [19]): 319; MIC (Enterovirus [20]): 0.81 µM (≈ 0.25 µg/mL); MIC (Enterovirus [21]): 0.81 µM (≈ 0.25 µg/mL); MIC50 (Enterovirus [22]): 0.26 µM (≈ 0.0804 µg/mL); MIC50 (Enterovirus [23]): 0.26 µM (≈ 0.0804 µg/mL); MIC (Enterovirus [24]): 0.42 µM (≈ 0.13 µg/mL); MIC (Enterovirus [25]): < 0.97 µM; MIC (Enterovirus [26]): 2 µM (≈ 0.618 µg/mL); MIC (Enterovirus [27]): 0.81 µM (≈ 0.25 µg/mL); MIC (Coxsackievirus [28]): 4.9 µM (≈ 1.51 µg/mL); MIC (Enterovirus [29]): 0.97 µM (≈ 0.3 µg/mL); MIC (Echovirus): 0.97 µM (≈ 0.3 µg/mL); MIC (Enterovirus [32]): 1.9 µM (≈ 0.587 µg/mL); MIC (Coxsackievirus [30]): 4.9 µM (≈ 1.51 µg/mL)
